NR2E3 ag-1: inhibitors of NR2E3-RetCOR corepressor binding, primary screen, NR2E3 agonist project, biochemical, TR-FRET, GST-NR2E3, biotin-RetCOR; Photoreceptor-specific nuclear receptor (Homo sapiens), Q9Y5X4; 320,000 compounds, 0.12% hits; 1536-well; inhibition of corepressor binding, % at 4.78 µM;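 active = percent inhibition above the cutoff of mean plus 3 SD of all tested compounds, set per screening campaign, cut at about 20% in these data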;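 note: 0% = DMSO wells and 100% = biotin wells as full block of FRET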
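Material: NR2E3–RetCOR corepressor complex / Incubation: Compound–protein incubation for 5 h at 4 °C / Dosing: compound at 4.8 µM, single dose / Detection: time-resolved FRET / Benchmarks: high control biotin, low control 0.6% DMSO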
Rev-erbA mod: modulators of Rev-erb alpha DNA binding, primary screen, biochemical, FITC-DNA, fluorescence polarization, uHTS. Rev-erbα–FITC-DNA binding, 90 min. activity, % at 10 µM. 370,000 compounds, 0.79% hits;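 active = activity above about 14%, limit read from the data; passing the limit was not always enough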;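 note: 0% = DMSO wells with 35 nM protein and 100% = DMSO wells with 750 nM protein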
PKA-R2B act: activators of PKA-R2B holoenzyme, primary screen, biochemical, fluorescence polarization, Cy5-IP20, human; cAMP-dependent protein kinase catalytic subunit beta (Homo sapiens) + cAMP-dependent …; PKA-R2B holoenzyme dissociation; R2B truncated from residue 108, S112A mutant; 0% DMSO only, 100% 113 µM cGMP; activation, % at 11.4 µM; 340,000 compounds, 0.079% hits; AID 504700, 2011;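 active = activation above a cutoff set at the mean over all compounds plus 3 SD, cut at about 18% in these data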;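 note: higher means more holoenzyme dissociation and a rise in polarization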
Target sequence (P31323 whole entry, looked up, other chains not shown, the tested form may be a part): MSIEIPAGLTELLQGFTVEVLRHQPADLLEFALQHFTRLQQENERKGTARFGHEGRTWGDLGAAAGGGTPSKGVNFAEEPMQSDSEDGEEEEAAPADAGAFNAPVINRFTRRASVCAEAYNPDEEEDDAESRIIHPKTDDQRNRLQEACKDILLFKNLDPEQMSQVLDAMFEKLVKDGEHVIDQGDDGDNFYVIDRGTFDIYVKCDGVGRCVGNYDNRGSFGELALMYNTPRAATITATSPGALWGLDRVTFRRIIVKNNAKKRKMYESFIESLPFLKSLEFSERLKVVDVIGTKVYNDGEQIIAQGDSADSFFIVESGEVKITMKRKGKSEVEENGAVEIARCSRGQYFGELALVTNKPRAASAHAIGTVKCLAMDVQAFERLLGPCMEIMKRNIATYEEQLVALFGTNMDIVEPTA
PG9 binder: binders of HIV-1 gp120 antibody PG9, primary screen, biochemical, TR-FRET. HIV-1 gp120 / PG9 antibody interaction. TR-FRET gp120-PG9 antibody binding. inhibition, % at 6.7 µM. 360,000 compounds, 0.43% hits. AID 624416, 2012; in the data active = inhibition above about 8.5%
PKA-R1A act: activators of PKA-R1A holoenzyme, primary screen, biochemical, fluorescence polarization, Cy5-IP20, bovine R1A, mouse PKAc. activation, % at 11.4 µM. 340,000 compounds, 0.083% hits. PKA-R1A dissociation; scaled: DMSO 0%, 113 µM cGMP 100%. cAMP-dependent protein kinase type I-alpha regulatory subunit (Bos taurus) + …;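 active = percent activation above the mean of all tested compounds plus 3 SD, cut at about 19% in these data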;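 note: higher means more PKAc released from R1A so a rise in polarization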
NR2E3 ag-2: NR2E3 agonists in two-hybrid cells, primary screen, cell-based, luminescence, CHO-S, Gal4-NCOR/VP16-NR2E3. inhibition of corepressor binding, % at 3.98 µM. luciferase. Photoreceptor-specific nuclear receptor (Homo sapiens), Q9Y5X4. 360,000 compounds, 0.35% hits;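 active = inhibition above the mean of all tested compounds plus 3 SD, cut at about 70% in these data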;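 note: 0% = DMSO with NR2E3 transfected cells and 100% = cells lacking NR2E3 construct; higher means lower luciferase signal from less NR2E3 corepressor binding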
NR2E3 ag confirm: NR2E3 agonist confirmation in cells, cell-based, luminescence, CHO-S two-hybrid | shares compounds with NR2E3 ag-2 | CHO-S mammalian two-hybrid NR2E3-NCOR, luciferase luminescence | inhibition, % at 3.98 µM | 2,300 compounds, 51% hits;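 active = average inhibition above a cutoff equal to the mean inhibition of all tested compounds plus one SD, cut at about 70% in these data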;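 note: 0% = DMSO in NR2E3 cells and 100% = DMSO in cells lacking NR2E3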
GAL4-VP16 luc: GAL4-VP16 reporter modulators, confirmation, counter-screen for NR2E3 agonist project, cell-based, luminescence, CHO-S, high throughput; shares compounds with NR2E3 ag-2; CHO-S GAL4-VP16 luciferase reporter; inhibition, % at 3.98 µM; 2,300 compounds, 29% hits;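 active = mean inhibition above a cutoff equal to the average over all tested compounds plus one standard deviation, cut at about 70% in these data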;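 note: luciferase from a UAS reporter driven by GAL4-VP16 transactivation; 0% = DMSO with VP16-transfected cells and 100% = DMSO with cells lacking VP16; higher means less reporter light so more repression of VP16 activity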
The depositor's hits bear a star; / = not tested or not shown. The list is not random: actives were taken first. Their share in the collection is about 1.6%.

SMILES	NR2E3 ag-1	Rev-erbA mod	PKA-R2B act	PG9 binder	PKA-R1A act	NR2E3 ag-2	NR2E3 ag confirm	GAL4-VP16 luc
CCOC(=O)COc1ccc(S(=O)(=O)NCc2ccncc2)cc1	1.1	-2.6	8.2	2.3	-1.2	13.3	/	/
COc1cccc(-c2nnc(-c3ccc(C(F)(F)F)cc3)o2)c1	1.8	1.1	-1.7	1.1	1.4	-100.1	/	/
CN(C)c1ncnc2c1ccn2C1OC(CO)C(O)C1O (configuration not stated)	/	4.5	-8.2	1.2	1.5	69.5	72.1*	29.0
Cc1nc(C)c(C(=O)NNS(=O)(=O)c2ccc3ccccc3c2)s1	-1.0	0.0	7.1	-3.4	-9.1	48.1	81.9*	75.8*
O=S1(=O)c2ccc(N3CCC[C@H]3CO)cc2OCCCN1C1CC1	/	6.7	/	/	/	/	/	/
CCc1cccc2sc(N3CCN(C(=O)c4ccc([N+](=O)[O-])o4)CC3)nc12	-1.7	/	2.2	/	-4.4	90.5*	76.2*	13.2
S=C(NN=C(c1ccccc1)c1ccccn1)N(Cc1ccccn1)Cc1ccccn1	/	-11.0	-4.2	-3.0	-15.2	92.2*	99.6*	78.7*
COc1ccc(C)cc1NS(=O)(=O)c1ccc2c(c1)NC(=O)C(C)S2 (configuration not stated)	1.1	-4.8	-2.4	-2.3	-2.9	8.4	/	/
CCc1ccc(N=c2c([N+](=O)[O-])nn(-c3ccc4c(c3)OCCO4)n2O)cc1	-2.6	-6.1	2.1	-0.2	-6.6	-75.9	/	/
CC(O)(c1cccnc1)c1nc(-c2cccc(C(F)(F)F)c2)cs1 (configuration not stated)	/	7.2	/	-1.4	/	67.3	50.6	39.4
Cc1cc(S(=O)(=O)NCc2ccncc2)c(C)cc1Br	-1.3	-0.8	-4.6	-1.4	-4.4	101.1*	93.8*	81.7*
COC(=O)[C@H](CC(C)C)N(CCc1cn(Cc2ccccc2)nn1)S(=O)(=O)c1ccccc1Br	/	1.9	/	/	/	/	/	/
CCn1c(SCc2ccc(Cl)cc2)nc2nc3c(cc2c1=O)CCCC3	1.8	-0.1	7.2	-1.0	1.7	-17.3	/	/
Cc1nc2ccc(Cl)cc2c(-c2ccccc2)c1C(=O)N(C)C	-0.2	0.7	-0.4	-1.4	-1.3	-2.9	/	/
CCN(CC(=O)NC1CCS(=O)(=O)C1)Cc1nc2c(Br)cc(Br)cc2c(=O)[nH]1 (configuration not stated)	16.7	3.6	3.6	1.3	-4.8	-10.2	/	/
CC1(C(=O)Nc2ccc3[nH]ncc3c2)CCN1C(=O)Cc1ccc(-c2ccccc2)cc1 (configuration not stated)	/	-3.8	/	1.4	/	52.6	77.7*	64.6
COc1ccccc1CNC(=O)CN1C(=O)c2ccccc2S1(=O)=O	0.6	-2.3	0.2	-1.6	3.7	-16.8	/	/
CCOC(=O)c1cnc(-n2nc(C)cc2C)nc1NCCc1ccccc1	2.7	-4.7	-4.6	-3.5	-9.7	85.7*	11.9	-6.9
COc1ccc(NS(=O)(=O)c2ccc3oc4ccccc4c3c2)cn1	5.2	0.8	-13.7	-0.3	5.2	88.4*	75.6*	63.5
C=CCN1C(=O)[C@@H](CC(=O)NCC2CCCCC2)[C@]2(C(=O)OCC)CCCCC/C=C/12	/	3.5	/	/	/	/	/	/
COc1ccc(-c2cc(C(=O)NN=Cc3ccc(C)s3)[nH]n2)cc1	/	-5.2	/	/	/	/	/	/
CC(=O)OC(C)OC(=O)C(C)c1ccc(-c2ccccc2)c(F)c1 (configuration not stated)	/	-2.7	/	/	/	/	/	/
Cc1ccc(NC(=S)/C(C#N)=C2/Nc3ccccc3S2)cc1	/	0.1	-6.1	-0.8	-5.0	93.0*	99.4*	54.1
C[C@H](CO)N1C[C@H](C)[C@@H](CN(C)C(=O)Nc2ccc3c(c2)OCCO3)OCc2cnnn2CCCC1=O	/	0.5	3.4	1.2	-2.6	62.7	7.8	-22.2
Cc1cc(S(=O)(=O)NCCC2=CCCCC2)ccc1Br	-3.3	-11.8	-12.1	1.2	-8.4	-2.3	/	/
SMILES	NR2E3 ag-1	Rev-erbA mod	PKA-R2B act	PG9 binder	PKA-R1A act	NR2E3 ag-2	NR2E3 ag confirm	GAL4-VP16 luc
CN(C(=O)C1CCN(c2cncnc2)CC1)C1CCCCC1	/	-5.8	/	/	/	/	/	/
Cc1cccc(NC(=S)N=Nc2c(O)[nH]c3ccccc23)c1	-5.5	8.4	-5.5	0.1	3.9	66.7	12.6	-11.1
S=C(Nc1cccc(Cl)c1)OCCN1CCCC12CCC(c1ccccc1)CC2 (configuration not stated)	/	1.3	/	/	/	/	/	/
Cc1ccc(NC(=O)C2CC3CCC2C3)cc1 (configuration not stated)	/	-0.3	/	/	/	/	/	/
Cc1ccc(S(=O)(=O)N2[C@@H](c3ccc(C(C)(C)C)cc3)C(C(=O)O)=CC[C@H]2c2cccc(Cl)c2)cc1	/	-7.1	-4.5	-2.4	5.8	83.8*	69.8	28.5
COc1ccc(OC)c(C2C3=C(COC3=O)Nc3cc4c(cc32)OCO4)c1 (configuration not stated)	-0.4	-1.2	15.7	-3.3	1.5	59.1	7.2	17.5
O=S1(=O)c2ccc(N3CCCC3)cc2Oc2ccccc2CN1Cc1cn(Cc2ccc(C(F)(F)F)cc2)nn1	/	6.4	/	/	/	/	/	/
COC(=O)[C@]12C[C@H](CC(=O)N3CCN(C(=O)c4ccco4)CC3)C(=O)N(Cc3ccco3)C1=C[C@H](C(C)(C)C)O[C@@H]2C	/	4.5	/	/	/	/	/	/
Cc1ccccc1NC(=O)N(C)[C@H]1C[C@H]2c3[nH]c4c(-c5ccc6c(c5)OCO6)cccc4c3CCN2C[C@H]1[C@H](C)O	/	-3.8	/	/	/	/	/	/
C=CCN1[C@H](CC(C)C)COc2cc(N3CCSCC3)ccc2S1(=O)=O	/	-1.7	/	/	/	/	/	/
